Assay results reported in ChEMBL document CHEMBL5113397, “Identification, optimization, and biological evaluation of 3-O-β-chacotriosyl ursolic acid derivatives as novel SARS-CoV-2 entry inhibitors by targeting the prefusion state of spike protein” (Eur J Med Chem, 2022).

Assays:
[1] = Selectivity index, ratio of CC50 for cytotoxicity against African green monkey Vero E6 cells to EC50 for antiviral activity against SARS-CoV-2 Wuhan-Hu-1 infected African green monkey Vero E6 cells; type: toxicity, cell-based, Vero C1008; conditions: read-out: Ratio CC50/EC50
[2] = Cytotoxicity against African green monkey Vero E6 cells assessed as inhibition of cell growth incubated for 48 hrs by MTT assay; type: toxicity, cell-based, Vero C1008; conditions: chlorocebus sabaeus
In short: (§1)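 Monolayers of 293T-ACE2 or Vero E6 cells in DMEM with 10% FBS were PBS-rinsed and exposed to compounds for 48 h. MTT 0.5 mg/mL was then added for 4 h at 37 °C, formazan dissolved in DMSO, and absorbance read at 570 nm.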

[3] = Cytotoxicity against human HEK293T cells overexpressing human ACE2 assessed as inhibition of cell growth incubated for 48 hrs by MTT assay; type: toxicity, cell-based, HEK-293T; in short: as §1
SARS-CoV-2 [4] = test: Antiviral activity against SARS-CoV-2 Wuhan-HU-1 infected African green monkey Vero E6 cells assessed as reduction in N-protein expression at 0.55 to 15 uM by indirect immunofluorescence assay; type: functional, organism-based; conditions: Severe acute respiratory syndrome coronavirus 2, dose 0.55-15 µM, DDE = dose-dependent effect
SARS-CoV-2 [5] = test: Antiviral activity against pseudovirus SARS-CoV-2 spike protein expressed in human HEK293T cells assessed as inhibition of spike protein S2 subunit mediated membrane fusion in African green monkey Vero E6 cells at 2.5 to 20 uM incubated for 0.5 hr and measured after 24 hrs by inverted fluorescence microscopy; type: functional, organism-based; conditions: Severe acute respiratory syndrome coronavirus 2, dose 2.5-20 µM, time 24.5 hrs, DDE = dose-dependent effect
In short: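 Effector HEK-293T cells were transfected with GFP/SARS-CoV-2 S plasmid, or an EGFP-only vector as control. They were treated with or without graded compound for 30 min, then overlaid on Vero-E6 target cells seeded 6 h before. After 24 h, three random fields were imaged by inverted fluorescence microscopy.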

Spike glycoprotein = Spike glycoprotein (Severe acute respiratory syndrome coronavirus 2, UniProt P0DTC2); test: Binding affinity to SARS-CoV-2 Spike trimer protein by SPR analysis
In short: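 Compound photo-crosslinked onto the chip; recombinant S-trimer injected at a series of concentrations in PBST (0.1% Tween 20, pH 7.4). Run at 4 °C, 600 s association, 360 s dissociation, 0.5 µL/s flow. Chip regenerated with glycine-HCl pH 2.0; KD from the SPR signals.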

SARS-CoV-2 [6] = test: Antiviral activity against SARS-CoV-2 Wuhan-HU-1 infected African green monkey Vero E6 cells preincubated for 1 hrs followed by incubation with virus 1 hr and measured after 24 hrs by fluorescence assay; type: functional, organism-based; conditions: Severe acute respiratory syndrome coronavirus 2, Wuhan-HU-1, Vero C1008

Q: For `COc1cccc(OC)c1NC(=O)[C@]12CC[C@@H](C)[C@H](C)[C@H]1C1=CC[C@@H]3[C@@]4(C)CC[C@H](O[C@@H]5O[C@H](CO)[C@@H](O[C@@H]6O[C@@H](C)[C@H](O)[C@@H](O)[C@H]6O)[C@H](O)[C@H]5O[C@@H]5O[C@@H](C)[C@H](O)[C@@H](O)[C@H]5O)C(C)(C)[C@@H]4CC[C@@]3(C)[C@]1(C)CC2`, which selectivity ratio [1] is on record?
A: > 48.8

Q: And the CC50 at 48 h [2]?
A: > 100 µM

Q: And the CC50 at 48 h [3]?
A: > 100 µM

Q: And the Activity (SARS-CoV-2 [4])?
A: Dde

Q: What about the inhibition (SARS-CoV-2 [5]) of the same compound?
A: Dde

Q: And the Kd (Spike glycoprotein)?
A: 0.78 µM

Q: What about the EC50 (SARS-CoV-2 [6]) of the same compound?
A: 2.05 µM

Q: For `COc1ccccc1NC(=O)[C@]12CC[C@@H](C)[C@H](C)[C@H]1C1=CC[C@@H]3[C@@]4(C)CC[C@H](O[C@@H]5O[C@H](CO)[C@@H](O[C@@H]6O[C@@H](C)[C@H](O)[C@@H](O)[C@H]6O)[C@H](O)[C@H]5O[C@@H]5O[C@@H](C)[C@H](O)[C@@H](O)[C@H]5O)C(C)(C)[C@@H]4CC[C@@]3(C)[C@]1(C)CC2`, which selectivity ratio [1] is on record?
A: > 42

Q: And the CC50 at 48 h [2]?
A: > 100 µM

Q: And the CC50 at 48 h [3]?
A: 43.3 µM

Q: And the Kd (Spike glycoprotein)?
A: 13.9 µM

Q: What about the EC50 (SARS-CoV-2 [6]) of the same compound?
A: 2.38 µM

Q: Which CC50 at 48 h [3] does the source give for `COc1ccc(CNC(=O)[C@]23CC[C@@H](C)[C@H](C)[C@H]2C2=CC[C@@H]4[C@@]5(C)CC[C@H](O[C@@H]6O[C@H](CO)[C@@H](O[C@@H]7O[C@@H](C)[C@H](O)[C@@H](O)[C@H]7O)[C@H](O)[C@H]6O[C@@H]6O[C@@H](C)[C@H](O)[C@@H](O)[C@H]6O)C(C)(C)[C@@H]5CC[C@@]4(C)[C@]2(C)CC3)cc1` here?
A: > 100 µM

Q: With `C[C@H]1[C@H](C)CC[C@]2(C(=O)NCc3ccccc3)CC[C@]3(C)C(=CC[C@@H]4[C@@]5(C)CC[C@H](O[C@@H]6O[C@H](CO)[C@@H](O[C@@H]7O[C@@H](C)[C@H](O)[C@@H](O)[C@H]7O)[C@H](O)[C@H]6O[C@@H]6O[C@@H](C)[C@H](O)[C@@H](O)[C@H]6O)C(C)(C)[C@@H]5CC[C@]43C)[C@H]12` as the compound, how does the CC50 at 48 h [3] read?
A: > 100 µM
